PKA-R1A activ = activators of PKA-R1A holoenzyme, primary screen, biochemical, fluorescence polarization, Cy5-IP20, bovine R1A, mouse PKAc; PKA-R1A dissociation; scaled: DMSO 0%, 113 µM cGMP 100%; cAMP-dependent protein kinase type I-alpha regulatory subunit (Bos taurus) + …; activation, % at 11.4 µM; 0.083% of 340,000 active;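 active means percent activation above the mean of all tested compounds plus 3 SD, cut at about 19% in these data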;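 further: higher means more PKAc released from R1A so a rise in polarization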
PKA-R2B activ = activators of PKA-R2B holoenzyme, primary screen, biochemical, fluorescence polarization, Cy5-IP20, human; cAMP-dependent protein kinase catalytic subunit beta (Homo sapiens) + cAMP-dependent …; PKA-R2B holoenzyme dissociation; R2B truncated from residue 108, S112A mutant; 0% DMSO only, 100% 113 µM cGMP; activation, % at 11.4 µM; 0.079% of 340,000 active; AID 504700, 2011;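 active means activation above a cutoff set at the mean over all compounds plus 3 SD, cut at about 18% in these data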;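 further: higher means more holoenzyme dissociation and a rise in polarization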
Target sequence (P31323 whole entry, looked up, other chains not shown, the tested form may be a part): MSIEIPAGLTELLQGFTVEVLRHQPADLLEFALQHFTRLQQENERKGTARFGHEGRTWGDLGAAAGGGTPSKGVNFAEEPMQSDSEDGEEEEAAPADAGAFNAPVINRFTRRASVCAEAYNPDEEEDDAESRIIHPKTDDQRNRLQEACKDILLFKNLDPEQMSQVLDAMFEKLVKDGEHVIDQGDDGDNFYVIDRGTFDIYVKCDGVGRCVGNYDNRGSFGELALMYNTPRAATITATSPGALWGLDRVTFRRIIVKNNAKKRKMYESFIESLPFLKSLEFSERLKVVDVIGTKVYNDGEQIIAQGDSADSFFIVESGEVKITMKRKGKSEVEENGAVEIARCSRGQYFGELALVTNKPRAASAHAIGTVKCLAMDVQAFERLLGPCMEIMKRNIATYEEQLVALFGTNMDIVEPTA
SIRT5 block = SIRT5 desuccinylase inhibitors, primary screen, biochemical, fluorescence imaging, single point, set 5 | NAD-dependent protein deacylase sirtuin-5, mitochondrial (Homo sapiens), Q9NXA8 | Purified SirT5, succinyl-peptide AMC, trypsin-coupled fluorescence | inhibition, % at 15 µM | 1.1% of 330,000 active | AID 652115, 2013; in the data active means inhibition above about 15%
CRFBP-R2 block = antagonists of CRF-BP/CRF-R2 complex, primary screen, cell-based, HEK293, calcium dye fluorescence, uHTS | CRF-induced calcium fluorescence | inhibition, % at 11.8 µM | 0.59% of 350,000 active | AID 588475, 2011;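 active means inhibition of the ligand-induced calcium signal above about 50% at the single tested concentration, limit read from the data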
S100A4 MyoIIA = inhibitors of S100A4-myosin IIA peptide binding, primary screen, biochemical, fluorescence polarization, TAMRA-MyoIIA peptide; inhibition, % at 10.7 µM; 0.14% of 360,000 active; AID 652163, 2013;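 active means mean inhibition of at least 70% across replicates, with every replicate also reaching that level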
Target sequence (P26447 whole entry, looked up): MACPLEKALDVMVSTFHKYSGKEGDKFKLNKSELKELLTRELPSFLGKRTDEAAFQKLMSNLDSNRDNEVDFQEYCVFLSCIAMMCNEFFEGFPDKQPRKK
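Material: human S100A4 monomer with TAMRA-labelled myosin IIA peptide; buffer or medium: HEPES pH 7.2 with CaCl2, KCl, NaCl, DTT, Triton; compound dosing: one concentration per compound; schedule: 5 min incubation before reading; benchmarks: neutral control DMSO, positive control TFP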
Starred values were filed as active, the others as inactive; / = no result given; ! = not active in a repeat. Most compounds without a hit are left out; they make up all but 1.5% or so of the library.

SMILES | PKA-R1A activ | PKA-R2B activ | SIRT5 block | CRFBP-R2 block | S100A4 MyoIIA
CCOc1cc(/C=N/NC(=O)c2ccccc2-n2cccc2)ccc1O | 0 | 7 | 2 | 13 | 4
Cc1ccc(S(=O)(=O)N(C)C[C@H]2OCCCC[C@H](C)Oc3ccc(NS(=O)(=O)c4ccc(F)cc4)cc3C(=O)N([C@H](C)CO)C[C@@H]2C)cc1 | / | / | 20* | / | -18
COc1ccc(S(=O)(=O)N(C)C[C@@H]2Oc3cc(C#CC4CCCCC4)ccc3S(=O)(=O)N([C@H](C)CO)C[C@H]2C)cc1 | / | / | 0 | / | 8
C[C@H](CO)N1C[C@H](C)[C@H](CN(C)S(=O)(=O)c2ccc(Cl)cc2)OCCCC[C@H](C)Oc2ccc(NC(=O)CCCN(C)C)cc2C1=O | / | / | 0 | / | -15
ClCC1CSC(=NC23CC4CC(CC(C4)C2)C3)O1 (stereo not drawn) | -5 | -1 | 17* | -20 | -6
O=C1CNC(=O)/C1=C/c1ccc(Br)cc1 | 12 | 0 | 25* | 5 | -1
CCOc1ccc(S(=O)(=O)Nc2cccnc2)cc1 | 3 | 3 | / | 53* | /
COc1ccccc1NC(=O)Nc1ccc2c(c1)C(=O)N(C)C[C@H](OC)[C@@H](C)CN(C)[C@@H](C)CO2 | / | / | 6 | / | 9
Cc1ccc(C[n+]2cc(-c3ccc(Cl)cc3)n3c2CCC3)cc1 | / | / | -3 | 3 | -3
COc1ccc(S(=O)(=O)N(C)C[C@H]2Oc3cc(C#CC4CCCC4)ccc3S(=O)(=O)N([C@@H](C)CO)C[C@@H]2C)cc1 | / | / | 25* | / | -5
COc1ccc(S(=O)(=O)N2CCC3(CC2)CN(Cc2ccccc2OC)[C@@H](CO)c2[nH]c4cc(OC)ccc4c23)cc1 | / | / | 3 | / | -2
Cc1noc(C)c1NC(=O)N(C)C[C@@H]1Oc2ccc(NS(C)(=O)=O)cc2C(=O)N([C@H](C)CO)C[C@H]1C | / | / | 2 | / | 5
C[C@@H]1CN([C@H](C)CO)S(=O)(=O)c2ccc(/C=C/c3ccccc3)cc2O[C@H]1CN(C)C(=O)NC1CCCCC1 | / | / | 25* | / | 12
COCCNC(=S)N1CCc2cc(OC)c(OC)cc2C1COc1cc(C)cc(C)c1 (stereo not drawn) | -5 | -21 | 8 | 86* | 7
CC(C)CC#Cc1cnc2c(c1)C(=O)N([C@H](C)CO)C[C@H](C)[C@H](CN(C)C(=O)c1cnccn1)O2 | / | / | -3 | / | -5
CCCC1(CCC)NC(=O)N(CC(=O)Nc2ccc(Cl)c(S(=O)(=O)N3CCOCC3)c2)C1=O | 4 | -3 | 2 | 69* | -5
COc1ccccc1C(c1nnnn1C(C)(C)C)N1CCN(Cc2ccncc2)CC1 (stereo not drawn) | 6 | 9 | / | 17 | /
CCCC(=O)N1CCC2(CC1)CN(C(=O)CC1CC1)[C@@H](CO)c1c2c2ccc(OC)cc2n1C | / | / | 1 | / | 3
COc1cccc(C(=O)N2C[C@H]3[C@@H](c4ccccc42)[C@H](CO)N3C(=O)c2ccc(F)cc2)c1 | / | / | 1 | / | 7
CCCNC(=O)N[C@@H]1CC[C@H](CCn2cc(-c3cccc(F)c3)nn2)O[C@@H]1CO | / | / | -1 | / | 10
O=C(C1CCCC1)N1CCCCN2[C@H](CO)[C@@H](c3ccc(C#CC4(O)CCCC4)cc3)[C@H]2C1 | / | / | 5 | / | 126*
CC(C)C#Cc1cnc2c(c1)C(=O)N([C@H](C)CO)C[C@H](C)[C@@H](CN(C)C(=O)c1ccccn1)O2 | / | / | 1 | / | -3
COc1ccc(S(=O)(=O)Nc2cccc3c2O[C@@H](CN(C)S(=O)(=O)c2cccs2)[C@@H](C)CN([C@@H](C)CO)C3=O)cc1 | / | / | 0 | / | 32
N#Cc1ccccc1Sc1ccccc1N | -11 | -6 | 3 | 57* | -5
C[C@H]1CN([C@@H](C)CO)C(=O)c2cccc(NS(=O)(=O)c3ccc(Cl)cc3)c2O[C@H]1CN(C)Cc1ccc(C(F)(F)F)cc1 | / | / | 5 | / | -2
SMILES | PKA-R1A activ | PKA-R2B activ | SIRT5 block | CRFBP-R2 block | S100A4 MyoIIA
C[C@H]1CN([C@@H](C)CO)C(=O)c2cc(NC(=O)CCC(F)(F)F)ccc2O[C@@H]1CN(C)S(=O)(=O)c1cn(C)cn1 | / | / | 4 | / | 98*
C[C@@H]1CN([C@H](C)CO)C(=O)c2cccc(NC(=O)Nc3ccc(F)cc3)c2O[C@@H]1CN(C)Cc1ccncc1 | / | / | / | / | -2
CS(=O)(=O)C1=NSC2=NC(=O)/C(=C\c3ccc(OS(=O)(=O)c4ccccc4)cc3)C(=N)N21 | -3 | -9 | 17* | -4 | 0
COc1ccccc1C(=O)NCCC(=O)Nc1ccncc1 | 1 | -19 | -1 | 6 | -5
C[C@@H]1CN([C@H](C)CO)C(=O)Cc2cc(NC(=O)CCCCCC(=O)Nc3ccccc3N)ccc2O[C@@H]1CN(C)Cc1ccc(Oc2ccccc2)cc1 | / | / | 16* | / | 3
CC(C)(C)c1n[nH]c(=S)n(/N=C/c2cccs2)c1=O | -6 | 2 | / | -15 | 2
CCCC(=O)Nc1ccc2c(c1)C(=O)N(C)[C@H]1CC[C@@H](CC(=O)O)O[C@H]1CO2 | / | / | 3 | / | -3
C[C@@H]1CN([C@H](C)CO)C(=O)c2cc(C#C[C@@H](C)O)cnc2O[C@H]1CN(C)Cc1cccc(F)c1 | / | / | 0 | / | 0
OC[C@H]1[C@H](c2ccc(C#CC3(O)CCCC3)cc2)[C@H]2CN(Cc3cncnc3)CCCCN21 | / | / | 21* | / | -4
O=c1[nH]c2ccc(Cl)cc2[nH]1 | -10 | -5 | / | 109* | 1
C[C@@H]1CCCCO[C@H](CN(C)Cc2ccc(C(F)(F)F)cc2)[C@H](C)CN([C@@H](C)CO)C(=O)c2cc(NS(=O)(=O)c3ccccc3)ccc2O1 | / | / | 5 | / | 3
Cc1ccc2c(c1)CO[C@@]21O[C@H](CCO)C[C@H](O)[C@H]1O | 6 | 2 | 23* | -3 | 0
COc1ccccc1-c1ccc2n(c1=O)C[C@H]1[C@H](CO)[C@@H](C(=O)NC3CCC3)N(C(=O)C3CCC3)[C@@H]21 | / | / | -6 | / | 19
COc1ccc(S(=O)(=O)N(C)C[C@@H]2Oc3ccc(NC(=O)C4CCCCC4)cc3C(=O)N([C@H](C)CO)C[C@H]2C)cc1 | / | / | 5 | / | -1
Cc1cc(N2C(=O)C(O)=C(C(=O)c3cc4ccccc4o3)C2c2ccc(Br)cc2)no1 (stereo not drawn) | -8 | 3 | 25* | 5 | 6
CO[C@@H]1CN(C)C(=O)c2cc(NC(=O)Nc3ccccc3)ccc2OC[C@H](C)N(C(=O)Nc2c(C)noc2C)C[C@@H]1C | / | / | 10 | / | 1
COc1ccc(-c2nn(-c3ccccc3)cc2/C=C(\C#N)S(=O)(=O)c2ccccc2)cc1OC | -5 | 0 | -2 | 66* | -2
C[C@@H]1CN([C@@H](C)CO)C(=O)c2cc(NC(=O)CCCCCC(=O)Nc3ccccc3N)ccc2O[C@H]1CN(C)C(=O)Nc1ccc2c(c1)OCO2 | / | / | 0 | / | 119*
CC(C)N(C(=O)[C@H]1C[C@H](CC(=O)NC(C)(C)C)C(=O)N2CCc3c([nH]c4cc(-c5ccco5)ccc34)[C@]12C)C(C)C | 0 | -7 | 27* | 14 | 2

High-throughput results deposited in PubChem BioAssay by several laboratories.
